For 15 molecules, IC50, Ratio IC50 and inhibition results are on record in ChEMBL document CHEMBL2163288, “Design and characterization of a selenium-containing inhibitor of activated thrombin-activatable fibrinolysis inhibitor (TAFIa), a zinc-containing metalloprotease” (J Med Chem, 2012).

Active and inactive are the calls of the source. No cut-off for these calls is given here.

Experiment [1] is described as follows: Inhibition of human carboxypeptidase N using Hip-Lys as substrate incubated for 10 mins prior to substrate addition measured after 30 mins by spectrophotometric analysis in presence of dithiothreitol. In short, it runs like this: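 Human plasma carboxypeptidase N at 50 U/L preincubated with compounds for 10 min at 37 °C. Then Hip-Lys (3.2 mM stock) in 0.1 M Tris pH 7.6 buffer with DTT, for 30 min at 37 °C. Stopped with PIPES/Tween 20, cyanuric acid colour, A405. IC50 from sigmoidal inhibition curves.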

For experiment [2], the target named is T1, Carboxypeptidase B (Sus scrofa, UniProt P09955).
T1 sequence (P09955 whole entry): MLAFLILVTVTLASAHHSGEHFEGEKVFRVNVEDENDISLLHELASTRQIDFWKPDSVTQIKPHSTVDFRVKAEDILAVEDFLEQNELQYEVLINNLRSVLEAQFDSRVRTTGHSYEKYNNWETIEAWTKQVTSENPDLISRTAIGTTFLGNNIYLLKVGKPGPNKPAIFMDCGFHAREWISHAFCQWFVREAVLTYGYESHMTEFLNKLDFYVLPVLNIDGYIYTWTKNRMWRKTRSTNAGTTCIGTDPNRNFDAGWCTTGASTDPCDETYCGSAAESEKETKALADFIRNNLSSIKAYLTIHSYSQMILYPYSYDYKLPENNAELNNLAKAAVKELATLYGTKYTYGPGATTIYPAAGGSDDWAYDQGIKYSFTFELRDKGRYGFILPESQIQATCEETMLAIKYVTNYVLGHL
The experiment is described as follows: Inhibition of pig pancreatic carboxypeptidase B using Hip-Arg as substrate incubated for 10 mins prior to substrate addition measured after 30 mins by spectrophotometric analysis in presence of dithiothreitol. The gist of the method: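 Porcine pancreatic CPB at 20 U/L preincubated with compounds for 10 min at 25 °C. Then Hip-Arg (3.2 mM stock) in 0.1 M Tris pH 7.6 with 10 μM DTT final, for 30 min at 25 °C. Stopped with PIPES/Tween 20, cyanuric acid colour, absorbance at 405 nm. IC50 from sigmoidal inhibition curves.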

Experiment [3] addresses T2, Carboxypeptidase B2 (Homo sapiens, UniProt Q96IY4).
T2 sequence (Q96IY4 whole entry): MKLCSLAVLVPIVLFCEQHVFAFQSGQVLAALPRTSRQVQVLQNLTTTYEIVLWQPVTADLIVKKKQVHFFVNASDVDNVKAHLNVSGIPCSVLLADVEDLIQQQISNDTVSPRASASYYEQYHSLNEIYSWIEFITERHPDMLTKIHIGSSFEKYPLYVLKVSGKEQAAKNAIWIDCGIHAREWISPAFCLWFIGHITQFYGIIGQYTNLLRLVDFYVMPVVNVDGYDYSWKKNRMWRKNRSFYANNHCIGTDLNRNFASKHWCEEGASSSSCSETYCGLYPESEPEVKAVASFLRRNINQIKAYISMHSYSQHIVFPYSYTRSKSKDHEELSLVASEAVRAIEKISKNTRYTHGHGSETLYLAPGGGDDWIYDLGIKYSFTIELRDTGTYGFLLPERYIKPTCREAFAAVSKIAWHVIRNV
The experiment in a line: Inhibition of human activated TAFI using Hip-Arg as substrate incubated for 10 mins prior to substrate addition measured after 30 mins by spectrophotometric analysis in presence of dithiothreitol. The gist of the method: (§1)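 TAFI purified from human plasma, pre-mixed with 300 ng/mL thrombomodulin (25 °C, 3 min), then activated with 3 U/mL thrombin (25 °C, 30 min). 20 U/L TAFIa preincubated with compounds for 10 min at 25 °C. Hip-Arg (3.2 mM stock) in 0.1 M Tris pH 7.6, with or without 10 μM DTT final, for 30 min at 25 °C. Stopped with PIPES/Tween 20, cyanuric acid colour read at A405. IC50 taken from sigmoidal curves.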

Experiment [4] in a line: Inhibition of human carboxypeptidase N using Hip-Lys as substrate incubated for 10 mins prior to substrate addition measured after 30 mins by spectrophotometric analysis. In short, it runs like this: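 Human plasma CPN (50 U/L) preincubated with compound at 37 °C for 10 min, then Hip-Lys (3.2 mM stock) added in 0.1 M Tris-HCl pH 7.6 (±10 μM DTT) for 30 min at 37 °C. Stopped with PIPES/Tween 20 buffer; cyanuric acid colour read at 405 nm; IC50 from sigmoidal inhibition curves.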

The target in experiment [5] is T1, Carboxypeptidase B. The experiment in a line: Inhibition of pig pancreatic carboxypeptidase B using Hip-Arg as substrate incubated for 10 mins prior to substrate addition measured after 30 mins by spectrophotometric analysis.
Experiment [6] deals with T2, Carboxypeptidase B2. The experiment is described as follows: Inhibition of human activated TAFI using Hip-Arg as substrate incubated for 10 mins prior to substrate addition measured after 30 mins by spectrophotometric analysis. The gist of the method: as §1
The species named for another experiment is Homo sapiens. The experiment is described as follows: Selectivity ratio of IC50 for human carboxypeptidase N to IC50 for human activated TAFI.
Experiment [7] concerns the target T3, Carboxypeptidase B2 (Homo sapiens) (UniProt Q96IY4).
T3 sequence (whole entry): T2 sequence (Q96IY4 whole entry)
The experiment in a line: Inhibition of human activated TAFI using Hip-Arg as substrate at 10 uM incubated for 10 mins prior to substrate addition measured after 30 mins by spectrophotometric analysis. In short, it runs like this:
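Plasma-purified human TAFI activated with thrombomodulin (25 °C, 3 min), then thrombin (25 °C, 30 min). TAFIa (20 U/L) preincubated with compound at 25 °C for 10 min. Hip-Arg substrate (3.2 mM stock) added in 0.1 M Tris-HCl pH 7.6 with or without 10 μM DTT, 30 min at 25 °C. Stopped with PIPES/Tween 20; cyanuric acid colour read at 405 nm; IC50 from sigmoidal curves.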

Experiment [8] is described as follows: Selectivity ratio of IC50 for pig pancreatic carboxypeptidase B to IC50 for human activated TAFI.

Consider `NCCCCCC(C[Se]C(=O)CCc1ccccc1)C(=O)O` (stereo not given), for which the IC50 – broadly, the concentration at which inhibition is half-maximal – in experiment [1] was determined as 0.014 µM; on Carboxypeptidase B [2], 0.0032 µM; at Carboxypeptidase B2 [3] it was 5.3 nM; in experiment [4], 1.7 µM; at Carboxypeptidase B [5] it was 1.4 µM; at Carboxypeptidase B2 [6] it was 2 µM.
As for `CC(=O)SCC(CCCCCN)C(=O)O` (stereo not given), the Ratio IC50 in the experiment filed under Homo sapiens came out at 40. The concentration for half-maximal inhibition (IC50) in experiment [4] stood at 160 µM; against Carboxypeptidase B [5] it was 1.4 µM; against Carboxypeptidase B2 [6], 3.8 µM.
For the molecule `O[C@@H](CS)[C@@H](O)CS`, the inhibition result in experiment [7] is “inactive”.
Take `CCC(=O)[Se]CC(CCCCCN)C(=O)O` (stereo not given): the half-maximal inhibitory concentration (IC50) in experiment [1] came out at 0.018 µM; on Carboxypeptidase B [2] it was 0.0011 µM; at Carboxypeptidase B2 [3], 1.1 nM; in [4], 2 µM; on Carboxypeptidase B [5] it was 1.9 µM; against Carboxypeptidase B2 [6] it was 0.76 µM.
With `Nc1ncc(CC(C[Se][Se]CC(Cc2cnc(N)c(Cl)c2)C(=O)O)C(=O)O)cc1Cl` (stereo not given), the Ratio IC50 in experiment [8] came out at 3. Moreover, the IC50 in experiment [1] was above 3800 µM; on Carboxypeptidase B [2] it was 0.0015 µM; at Carboxypeptidase B2 [3] it was 0.025 nM; in [4] it was above 3800 µM; at Carboxypeptidase B [5], 370 µM; on Carboxypeptidase B2 [6], 3.3 µM.
On to `CCOC(=O)C(CCCCCN)C[Se]C(=O)CC` (stereo not given), for which the IC50 is 0.16 µM in experiment [1]; 0.033 µM on Carboxypeptidase B [2]; 30 nM at Carboxypeptidase B2 [3]; 14 µM in experiment [4]; 910 µM against Carboxypeptidase B [5]; 1.4 µM against Carboxypeptidase B2 [6].
Regarding `CC(C)[C@H](NC(=O)CCc1ccccc1)P(=O)(O)C[C@@H](CCCCCN)C(=O)O`, the IC50 amounted to 6.7 µM in [4], 0.0049 µM at Carboxypeptidase B [5] and 0.0055 µM against Carboxypeptidase B2 [6].
On to `NCCCCCC(CS)C(=O)O` (stereo not given), for which the half-inhibitory concentration (IC50) in [4] was 1.4 µM; against Carboxypeptidase B2 [6] it was 0.034 µM.
Regarding `NCCCCCC(C[Se][Se]CC(CCCCCN)C(=O)O)C(=O)O` (stereo not given), the IC50 is 0.0086 µM in experiment [1]; 0.0011 µM on Carboxypeptidase B [2]; 2 nM on Carboxypeptidase B2 [3]; above 3800 µM in [4]; 110 µM on Carboxypeptidase B [5]; above 3800 µM at Carboxypeptidase B2 [6].
For the molecule `CCOC(=O)C(C[Se]C(=O)CC)Cc1ccc(N)nc1` (stereo not given), the Ratio IC50 in experiment [8] was found to be 3. Moreover, the concentration for half-maximal inhibition (IC50) in [1] was 1.7 µM; on Carboxypeptidase B [2], 2.5 µM; at Carboxypeptidase B2 [3], 890 nM; in [4], 15 µM; at Carboxypeptidase B [5] it was above 3800 µM; against Carboxypeptidase B2 [6], 180 µM.
For the molecule `CCOC(=O)C(CS)CCCCCN` (stereo not given), the Ratio IC50 in the experiment listed under Homo sapiens stood at 0.4. Moreover, the results for the concentration for half-maximal inhibition (IC50) (in [4]; against Carboxypeptidase B [5]; at Carboxypeptidase B2 [6]) were 25 µM, 260 µM and 62 µM, respectively.
For `NCCCCCC(C[Se]C(=O)CCCc1ccccc1)C(=O)O` (stereo not given), the 50% inhibitory concentration (IC50) in experiment [1] stood at 0.016 µM; at Carboxypeptidase B [2], 0.0032 µM; at Carboxypeptidase B2 [3] it was 4.1 nM; in experiment [4], 6 µM; at Carboxypeptidase B [5] it was 1.5 µM; on Carboxypeptidase B2 [6] it was 1.6 µM.
`CCOC(=O)C(C[Se]C(=O)CC)Cc1cnc(N)c(Cl)c1` (stereo not given): in experiment [8], the Ratio IC50 was determined as 3. Moreover, the half-maximal inhibitory concentration (IC50) in [1] is above 3800 µM; on Carboxypeptidase B [2], 130 µM; at Carboxypeptidase B2 [3], 2600 nM; in experiment [4], above 3800 µM; against Carboxypeptidase B [5], above 3800 µM; on Carboxypeptidase B2 [6], above 3800 µM.
As for `CCOC(=O)C(CCCCCN)CSC(C)=O` (stereo not given), the figures for the half-inhibitory concentration (IC50) (in [4]; against Carboxypeptidase B [5]; against Carboxypeptidase B2 [6]) were above 3800 µM, 19 µM and 310 µM, respectively.
As to `Nc1ccc(CC(C[Se][Se]CC(Cc2ccc(N)nc2)C(=O)O)C(=O)O)cn1` (stereo not given), the Ratio IC50 in experiment [8] was determined as 3. Further, the IC50 was 0.00029 µM in experiment [1]; 0.00019 µM on Carboxypeptidase B [2]; 0.0022 nM on Carboxypeptidase B2 [3]; 4.2 µM in experiment [4]; 0.28 µM on Carboxypeptidase B [5]; 0.2 µM on Carboxypeptidase B2 [6].
